Assay results as given in ChEMBL document CHEMBL2384907, “Identification of substituted pyrimido[5,4-b]indoles as selective Toll-like receptor 4 ligands” (J Med Chem, 2013).
Active and inactive are the calls of the source. No cut-off for these calls is given here.

Key:
[1] = molecular target: Toll-like receptor 4 (Homo sapiens) (UniProt O00206); test: Activation of TLR4 in human PBMC cells assessed as AUC of IL8 release at 10 uM after 18 hrs by ELISA relative to N-cyclohexyl-2-(4-oxo-3-phenyl-4,5-dihydro-3H-pyrimido[5,4-b]indol-2-ylthio)acetamide; type: cell-based
Method in brief: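 Human PBMC from buffy coats, 1 × 10^6/mL in complete RPMI, 18 h at 37 °C, 5% CO2 with compound at 10 μM; IL-8 in supernatant by ELISA, normalized to reference hit set at 100. LPS 10 ng/mL positive control.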

[2] = molecular target: T1, Toll-like receptor 4 (Mus musculus) (UniProt Q9QUK6); test: Activation of mouse TLR4 transfected in HEK293 cells after 18 hrs by SEAP assay relative to N-cyclohexyl-2-(4-oxo-3-phenyl-4,5-dihydro-3H-pyrimido[5,4-b]indol-2-ylthio)acetamide; type: cell-based
T1 sequence (whole entry): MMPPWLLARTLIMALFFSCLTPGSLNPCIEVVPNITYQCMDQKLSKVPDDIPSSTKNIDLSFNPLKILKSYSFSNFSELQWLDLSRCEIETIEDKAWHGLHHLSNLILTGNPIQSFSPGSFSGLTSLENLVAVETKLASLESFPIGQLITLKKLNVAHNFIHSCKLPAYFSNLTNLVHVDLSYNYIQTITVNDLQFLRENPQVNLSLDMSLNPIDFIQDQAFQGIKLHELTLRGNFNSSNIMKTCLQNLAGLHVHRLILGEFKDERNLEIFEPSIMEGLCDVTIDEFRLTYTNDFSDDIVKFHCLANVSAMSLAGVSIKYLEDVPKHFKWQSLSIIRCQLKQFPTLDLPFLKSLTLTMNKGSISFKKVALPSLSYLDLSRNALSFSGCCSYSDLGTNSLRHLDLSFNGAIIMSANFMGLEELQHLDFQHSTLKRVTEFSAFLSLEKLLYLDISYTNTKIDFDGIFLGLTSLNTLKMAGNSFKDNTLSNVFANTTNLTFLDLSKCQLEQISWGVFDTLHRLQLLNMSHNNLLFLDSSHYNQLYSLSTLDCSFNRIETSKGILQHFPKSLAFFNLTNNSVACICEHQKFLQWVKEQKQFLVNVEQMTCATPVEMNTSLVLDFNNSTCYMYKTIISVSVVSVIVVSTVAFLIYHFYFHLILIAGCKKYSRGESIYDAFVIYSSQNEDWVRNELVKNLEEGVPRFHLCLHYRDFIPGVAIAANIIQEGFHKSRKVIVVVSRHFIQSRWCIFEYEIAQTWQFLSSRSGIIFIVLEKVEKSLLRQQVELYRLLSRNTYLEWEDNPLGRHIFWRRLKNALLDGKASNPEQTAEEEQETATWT
Method in brief: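 Mouse TLR4 HEK-Blue cells (2.5 × 10^4/well) given titrated doses 312 nM–10 μM for 18 h, 0.5% DMSO vehicle; SEAP at 630 nm. Percent-activity curves, AUC by trapezoid method, normalized to reference hit set at 100. LPS 10 ng/mL control.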

[3] = molecular target: T1, Toll-like receptor 4 (Mus musculus); test: Activation of TLR4 in C57BL/6 mouse BMDC cells assessed as AUC of IP10 release at 5 uM after 18 hrs by ELISA relative to N-cyclohexyl-2-(4-oxo-3-phenyl-4,5-dihydro-3H-pyrimido[5,4-b]indol-2-ylthio)acetamide; type: cell-based
[4] = molecular target: T1, Toll-like receptor 4 (Mus musculus); test: Activation of TLR4 in C57BL/6 mouse BMDC cells assessed as AUC of IL6 release after 18 hrs by ELISA relative to N-cyclohexyl-2-(4-oxo-3-phenyl-4,5-dihydro-3H-pyrimido[5,4-b]indol-2-ylthio)acetamide; type: cell-based
Method in brief: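 C57BL/6 bone marrow DC, 10^5 cells/well in RPMI-10% FCS, 18 h at 37 °C with titrated doses 312 nM–10 μM; supernatant IL-6 by ELISA. Each curve converted to percent activity (background subtracted, plate-adjusted), AUC by trapezoid method, normalized to reference hit set at 100 per experiment. LPS 10 ng/mL positive control; 0.5% DMSO vehicle.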

[5] = molecular target: T2, Toll-like receptor 7 (Homo sapiens) (UniProt Q9NYK1); test: Activation of human TLR7 transfected in HEK293 cells at 10 uM after 20 to 24 hrs by SEAP assay; type: cell-based
T2 sequence (whole entry): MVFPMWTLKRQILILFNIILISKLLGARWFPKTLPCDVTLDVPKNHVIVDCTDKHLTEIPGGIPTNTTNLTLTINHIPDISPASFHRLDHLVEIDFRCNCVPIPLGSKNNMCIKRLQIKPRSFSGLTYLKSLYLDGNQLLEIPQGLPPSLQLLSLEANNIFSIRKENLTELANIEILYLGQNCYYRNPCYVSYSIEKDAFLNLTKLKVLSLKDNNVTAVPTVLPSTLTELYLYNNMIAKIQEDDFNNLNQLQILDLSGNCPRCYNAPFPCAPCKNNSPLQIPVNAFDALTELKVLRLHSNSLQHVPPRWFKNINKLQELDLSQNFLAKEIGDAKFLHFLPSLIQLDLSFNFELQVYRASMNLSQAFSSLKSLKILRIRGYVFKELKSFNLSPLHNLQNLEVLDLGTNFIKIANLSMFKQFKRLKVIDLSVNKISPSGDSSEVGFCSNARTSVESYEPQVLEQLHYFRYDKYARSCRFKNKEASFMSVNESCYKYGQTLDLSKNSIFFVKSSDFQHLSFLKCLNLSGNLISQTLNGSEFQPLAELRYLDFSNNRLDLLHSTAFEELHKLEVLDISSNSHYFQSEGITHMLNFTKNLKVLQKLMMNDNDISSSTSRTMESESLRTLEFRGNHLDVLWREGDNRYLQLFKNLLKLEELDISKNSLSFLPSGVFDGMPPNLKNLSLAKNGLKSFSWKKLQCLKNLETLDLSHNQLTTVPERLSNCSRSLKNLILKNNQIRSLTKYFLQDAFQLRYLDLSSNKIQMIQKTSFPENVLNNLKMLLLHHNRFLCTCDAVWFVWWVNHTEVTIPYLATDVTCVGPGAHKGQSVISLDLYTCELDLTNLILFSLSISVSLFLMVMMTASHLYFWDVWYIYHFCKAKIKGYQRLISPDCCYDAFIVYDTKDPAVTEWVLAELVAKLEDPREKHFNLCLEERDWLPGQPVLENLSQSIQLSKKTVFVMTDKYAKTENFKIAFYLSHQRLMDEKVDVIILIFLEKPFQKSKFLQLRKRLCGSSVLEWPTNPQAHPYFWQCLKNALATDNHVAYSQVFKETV

[6] = molecular target: Toll-like receptor 5 (Homo sapiens) (UniProt O60602); test: Activation of human TLR5 transfected in HEK293 cells at 10 uM after 20 to 24 hrs by SEAP assay; type: cell-based
[7] = molecular target: Toll-like receptor 3 (Homo sapiens) (UniProt O15455); test: Activation of human TLR3 transfected in HEK293 cells at 10 uM after 20 to 24 hrs by SEAP assay; type: cell-based
[8] = molecular target: Toll-like receptor 4/MD-2/CD14 (Mus musculus) (UniProt Q9QUK6+Q9JHF9+P10810); test: Activation of mouse TLR4/MD-2/CD14 complex in HEK293 cells assessed as NFkappaB activation by SEAP assay in presence of LPS-RS

Toll-like receptor 5 (Homo sapiens), sequence (O60602 whole entry): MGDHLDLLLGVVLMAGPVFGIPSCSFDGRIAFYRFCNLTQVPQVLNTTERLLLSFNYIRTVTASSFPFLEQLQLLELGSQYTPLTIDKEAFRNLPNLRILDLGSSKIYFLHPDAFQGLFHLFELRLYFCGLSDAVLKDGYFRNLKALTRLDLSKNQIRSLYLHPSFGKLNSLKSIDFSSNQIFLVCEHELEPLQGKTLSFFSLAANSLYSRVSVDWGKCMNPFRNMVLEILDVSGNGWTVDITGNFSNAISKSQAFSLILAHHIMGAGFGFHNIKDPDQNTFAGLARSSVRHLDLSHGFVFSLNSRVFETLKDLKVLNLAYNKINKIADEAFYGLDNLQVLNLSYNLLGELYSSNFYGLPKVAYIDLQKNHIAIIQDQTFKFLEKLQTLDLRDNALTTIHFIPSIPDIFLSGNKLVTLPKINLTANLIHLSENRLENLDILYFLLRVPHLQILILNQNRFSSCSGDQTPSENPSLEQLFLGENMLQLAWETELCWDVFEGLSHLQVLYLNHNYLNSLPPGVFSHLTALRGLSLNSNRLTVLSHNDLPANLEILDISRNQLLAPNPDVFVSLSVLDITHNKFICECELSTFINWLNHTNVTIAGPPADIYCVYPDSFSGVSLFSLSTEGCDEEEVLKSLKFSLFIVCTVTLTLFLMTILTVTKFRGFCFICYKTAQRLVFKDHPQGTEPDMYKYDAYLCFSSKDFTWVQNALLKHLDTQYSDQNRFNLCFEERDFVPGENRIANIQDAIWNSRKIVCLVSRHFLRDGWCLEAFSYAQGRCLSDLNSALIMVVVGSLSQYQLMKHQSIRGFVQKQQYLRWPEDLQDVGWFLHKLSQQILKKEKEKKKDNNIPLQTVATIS
Toll-like receptor 3 (Homo sapiens), sequence (O15455 whole entry): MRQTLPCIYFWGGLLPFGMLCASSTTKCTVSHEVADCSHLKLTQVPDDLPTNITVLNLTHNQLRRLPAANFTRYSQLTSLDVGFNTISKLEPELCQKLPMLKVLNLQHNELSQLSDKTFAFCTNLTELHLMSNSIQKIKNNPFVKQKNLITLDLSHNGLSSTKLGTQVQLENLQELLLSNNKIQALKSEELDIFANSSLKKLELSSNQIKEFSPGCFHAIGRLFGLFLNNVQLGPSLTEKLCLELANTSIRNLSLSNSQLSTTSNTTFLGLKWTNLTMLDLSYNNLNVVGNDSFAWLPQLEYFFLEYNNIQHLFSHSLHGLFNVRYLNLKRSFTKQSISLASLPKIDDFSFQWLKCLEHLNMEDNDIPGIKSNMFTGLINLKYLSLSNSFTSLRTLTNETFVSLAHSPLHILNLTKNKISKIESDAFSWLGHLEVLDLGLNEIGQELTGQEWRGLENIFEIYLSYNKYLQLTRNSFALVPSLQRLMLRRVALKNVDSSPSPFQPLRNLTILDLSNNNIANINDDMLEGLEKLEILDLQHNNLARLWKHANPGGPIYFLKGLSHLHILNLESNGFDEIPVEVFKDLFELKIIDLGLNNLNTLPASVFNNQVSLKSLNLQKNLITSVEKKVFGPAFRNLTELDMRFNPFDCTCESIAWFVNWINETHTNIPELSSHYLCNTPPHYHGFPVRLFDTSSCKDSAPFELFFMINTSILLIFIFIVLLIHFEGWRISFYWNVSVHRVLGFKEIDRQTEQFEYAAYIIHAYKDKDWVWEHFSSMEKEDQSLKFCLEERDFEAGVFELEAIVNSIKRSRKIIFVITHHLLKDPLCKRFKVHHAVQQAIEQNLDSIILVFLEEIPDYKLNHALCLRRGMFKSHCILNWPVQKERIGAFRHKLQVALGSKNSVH
Toll-like receptor 4 (Homo sapiens), sequence (O00206 whole entry): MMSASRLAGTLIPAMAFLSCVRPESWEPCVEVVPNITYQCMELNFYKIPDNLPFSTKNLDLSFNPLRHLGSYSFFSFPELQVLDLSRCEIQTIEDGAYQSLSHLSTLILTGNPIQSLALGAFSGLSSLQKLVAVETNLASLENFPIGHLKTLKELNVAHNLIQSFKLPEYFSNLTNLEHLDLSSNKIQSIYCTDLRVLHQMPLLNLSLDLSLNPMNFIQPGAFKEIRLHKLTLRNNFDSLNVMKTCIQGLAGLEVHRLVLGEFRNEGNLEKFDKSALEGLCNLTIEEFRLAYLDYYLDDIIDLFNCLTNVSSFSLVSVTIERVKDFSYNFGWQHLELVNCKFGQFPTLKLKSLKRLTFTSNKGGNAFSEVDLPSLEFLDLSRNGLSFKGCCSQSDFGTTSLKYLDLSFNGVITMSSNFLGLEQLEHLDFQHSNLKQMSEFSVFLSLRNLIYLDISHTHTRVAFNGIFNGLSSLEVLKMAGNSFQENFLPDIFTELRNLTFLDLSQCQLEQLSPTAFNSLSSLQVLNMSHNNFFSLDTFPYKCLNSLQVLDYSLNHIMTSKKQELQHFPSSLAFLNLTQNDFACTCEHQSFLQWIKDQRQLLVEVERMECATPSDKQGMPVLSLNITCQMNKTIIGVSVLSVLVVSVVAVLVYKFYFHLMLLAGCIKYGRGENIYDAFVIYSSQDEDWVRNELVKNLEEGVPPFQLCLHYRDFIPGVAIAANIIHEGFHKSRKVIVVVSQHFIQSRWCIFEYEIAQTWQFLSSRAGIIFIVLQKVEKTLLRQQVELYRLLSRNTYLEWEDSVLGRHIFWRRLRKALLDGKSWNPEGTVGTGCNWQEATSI

Activity [1]: 100%
Activity [2]: 100%
Activity [3]: 100%
Activity [4]: 100%
Activity [5]: inactive
Activity [6]: inactive
Activity [7]: inactive
Activity [8]: Dose-dependent effect
Compound: O=C(CSc1nc2c([nH]c3ccccc32)c(=O)n1-c1ccccc1)NC1CCCCC1
